# Measured values collected from several papers.
# Lines come from different studies, so protocols differ.
# Cell line: A549
# Read-out: cell growth or viability
Structure (SMILES),method,time,IC50
C=CC(=O)Nc1cc(Nc2nc(N3CCc4sccc4C3)c3cccnc3n2)c(OC)cc1N1CCSCC1,MTT,,23.9 µM
COc1ccccc1/C=C/CNCC(O)COc1cccc2[nH]c3ccccc3c12 (stereo not shown),CCK-8,72 h,7.9 µM
COCCCOC(=O)[C@]1(C)CC[C@]2(C)CC[C@]3(C)C4=CC=C5C(=CC(=O)C(O)=C5C)[C@]4(C)CC[C@@]3(C)[C@@H]2C1,MTT,48 h,3.22 µM
CC(C)Cc1ccc(-c2nn(-c3ccc(S(C)(=O)=O)cc3)cc2/C=N\N=C2/NC(=O)CS2)cc1,MTT,48 h,3.44 µM
O=C(N/N=C/CN1CCCCC1)Nc1cc2c(Nc3ccc(F)c(Cl)c3)ncnc2cc1O[C@H]1CCOC1,MTT,72 h,4.2 µM
Cc1c(OCC(F)(F)F)ccnc1COc1ccc(NC(=O)Nc2ccc(F)cc2)cc1,MTT,72 h,5.37 µM
COc1ccccc1/C=C/CNCC(O)COc1ccc2c(c1)[nH]c1ccccc12 (stereo not shown),CCK-8,72 h,6.8 µM
Cc1ccc(C)n1-c1ccc(-c2nnco2)cc1,MTT,72 h,226 µM
CC(C)C[C@H](NC(=O)[C@H](Cc1ccccc1)NC(=O)c1cnccn1)B(O)O,ATP luminescence,,0.02 µM
Brc1ccc(Nc2nc(NCCc3ccccc3)nc(NCCc3ccccc3)n2)cc1,SRB,72 h,19.7 µM
COCCCOc1ccnc(COc2ccc(NC(=O)Nc3ccc(Cl)c(C(F)(F)F)c3)cc2)c1C,MTT,72 h,6.19 µM
CCCCC[C@H](O)CC(=O)CCc1ccc(O)c(OC)c1,SRB,,208 µM
CN(C)c1ccc2cc(C(=O)N[C@@H](CCCNC(=N)CCl)C(=O)NCc3ccccc3)ccc2c1,,48 h,9.7 µM
Cc1ccc(-c2csc(Nc3ccc4c(O)ncnc4c3)n2)cc1,MTT,,27 µM
CC(C)(C)NC(=O)NNC(=O)c1ccc(Nc2nccc(-c3ccccn3)n2)cc1,MTT,,> 40 µM
O=C(CN1C(=O)/C(=C/c2ccco2)SC1=S)Nc1ccccc1,MTT,,14.9 µM
COc1cc2ncnc(Nc3ccc(F)c(Cl)c3)c2cc1NC(=O)N/N=C/c1cccn1CCCN1CCN(C)CC1,MTT,72 h,3.23 µM
O=C1Nc2ccc(Br)cc2/C1=N/NC(=O)c1cc2ccccc2[nH]1,,,16 µM
O=C(NC(=S)N1CCCCC1)c1ccc2ccccc2c1,,48 h,5.95 µM
COc1cc(N(C)CCN(C)C)c(NC(=O)/C=C/C(C)C)cc1Nc1nc(Nc2cnn(C)c2)c2sccc2n1,MTT,,0.44 µM
O=C(/N=c1\scc(-c2ccccc2)n1C1CCCCC1)c1ccc2ccccc2c1,,48 h,16.4 µM
CCN(CC)CCn1cccc1/C=N/NC(=O)Nc1cc2c(Nc3ccc(F)c(Cl)c3)ncnc2cc1O[C@H]1CCOC1,MTT,72 h,1.59 µM
